Data set [1] is filed under the species Gallus gallus. The data set is described as follows: Ratio of HDL/total cholesterol value. The class given is functional. The essentials:
(§1)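 Six-week-old male chickens fed corn-soybean control diet with test compound at 50 ppm. Birds fasted 36 h, then refed 48 h before sacrifice. Serum total, LDL and HDL cholesterol and triglycerides measured (mg/100 mL), HDL/total ratio computed. Means ± SD, n = 6–12 per group, also as % of control. Significance p < 0.01 within each study.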

Data set [2] in a line: Compound oxidation potential using cyclic voltametry. It is filed as ADME.
The species entered for data set [3] is Gallus gallus. The data set is described as follows: (§2) Hypocholesterolemic activity in 6-week old male mormocholesterolemic chickens using experiment 1. The class given is functional. The method, boiled down:
as §1

Data set [4] is described as follows: LDL oxidation assay as spectrophotometric determination of TBARS. The class given is functional. The method, boiled down: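 LDL (0.5 mg/mL protein stock) in saline/20 mM HEPES with drug in ethanol, oxidised by CuSO4 (4 × 10⁻⁴ M stock), 37 °C, 5 h, in duplicate. Stopped with EDTA; TCA/TBA added, boiled 30 min, A535 read. Malonaldehyde equivalents from tetramethoxypropane standard curve. IC50 = concentration inhibiting 50% TBARS vs ethanol controls.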

The subject of a further data set is HepG2. The data set is described as follows: In vitro inhibition of cholesterol biosynthesis in Hep G2 cells. The class given is functional, Homo sapiens. Also noted: concentration or dose not given beside the values. The essentials: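 HepG2 human hepatoma cells incubated 4 h with compound at 10 μM, DMSO vehicle controls. Mean % inhibition vs controls, SD ≤ ±10%, n ≥ 8.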

For data set [5], the target named is T1, 3-hydroxy-3-methylglutaryl-coenzyme A reductase (Homo sapiens) (UniProt P04035).
T1 sequence (whole entry): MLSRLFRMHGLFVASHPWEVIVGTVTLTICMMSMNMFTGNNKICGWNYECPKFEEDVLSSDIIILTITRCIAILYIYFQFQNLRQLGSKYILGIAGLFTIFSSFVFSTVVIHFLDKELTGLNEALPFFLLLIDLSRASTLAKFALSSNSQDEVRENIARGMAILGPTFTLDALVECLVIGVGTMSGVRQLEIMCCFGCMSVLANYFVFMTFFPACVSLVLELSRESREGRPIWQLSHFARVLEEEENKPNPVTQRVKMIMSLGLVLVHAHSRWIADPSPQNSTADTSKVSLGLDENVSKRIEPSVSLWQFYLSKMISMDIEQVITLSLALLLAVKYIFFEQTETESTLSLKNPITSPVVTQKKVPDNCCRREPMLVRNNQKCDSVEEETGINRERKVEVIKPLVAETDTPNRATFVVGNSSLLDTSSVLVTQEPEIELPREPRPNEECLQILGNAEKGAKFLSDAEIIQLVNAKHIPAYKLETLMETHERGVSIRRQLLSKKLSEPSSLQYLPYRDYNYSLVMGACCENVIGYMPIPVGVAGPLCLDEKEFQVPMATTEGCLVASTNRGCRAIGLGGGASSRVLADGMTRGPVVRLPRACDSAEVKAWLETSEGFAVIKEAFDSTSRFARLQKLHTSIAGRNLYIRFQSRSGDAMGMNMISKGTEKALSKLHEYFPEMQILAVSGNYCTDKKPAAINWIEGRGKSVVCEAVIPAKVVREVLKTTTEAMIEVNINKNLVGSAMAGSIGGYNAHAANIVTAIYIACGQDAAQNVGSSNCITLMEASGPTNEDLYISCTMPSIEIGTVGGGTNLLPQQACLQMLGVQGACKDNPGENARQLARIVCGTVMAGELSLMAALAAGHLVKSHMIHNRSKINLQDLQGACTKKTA
The data set is described as follows: In vitro suppression of HMG-CoA reductase (HMGR) in Hep G2 cells. The class given is cell-based. Details: concentration or dose not given beside the values. Conditions: HepG2, concentration not given here. The essentials: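 HepG2 cells treated 4 h with compound at 10 μM, DMSO vehicle controls. HMG-CoA reductase activity assayed in microsomal fraction isolated at end of incubation. Mean % suppression vs controls, SD ≤ ±10%, n ≥ 8.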

Data set [6] is filed under the species Gallus gallus. Described as §2. It is filed as functional. The essentials:
(§3)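 Male chickens, 6 weeks old. Test compound mixed at 50 ppm into a corn-soybean control diet; controls get the diet alone. After the feeding period, birds are fasted 36 h and refed 48 h before sacrifice. Serum total, LDL and HDL cholesterol (mg/100 mL) and triglycerides measured; expressed as mean ± SD and percent of control, n = 6–12 per group.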
The source holds these as a separate data set.

For data set [7], the species on record is Gallus gallus. The data set is described as follows: (§4) Hypocholesterolemic activity in 6-week old male mormocholesterolemic chickens using experiment 3. The class given is functional. The method, boiled down:
as §3

The species named for data set [8] is Gallus gallus. The description is as §4. It is filed as functional. The method, boiled down: as §1
This is another data set of the same source.

The species entered for data set [9] is Gallus gallus. The data set can be described thus: (§5) Hypocholesterolemic activity in 6-week old male mormocholesterolemic chickens using experiment 4. It is filed as functional. The essentials: as §1
Data set [10] is filed under the species Gallus gallus. The description is as §5. The class given is functional. The essentials:
as §3
This is another data set of the same source.

Data set [11] can be described thus: Oxidation potential assay as cyclic voltametry; not electrochemically active within scan range. The class given is functional.
For data set [12], the species on record is Gallus gallus. The data set is described as follows: (§6) Hypocholesterolemic activity in 6-week old male mormocholesterolemic chickens using experiment 2. It is filed as functional. The method, boiled down: as §3
Data set [13] is filed under the species Gallus gallus. Described as §6. The class given is functional. The essentials: as §1
The source holds these as a separate data set.

Values joined by “and” are separate entries in the source; they are usually repeats but may differ in a detail not shown here. Identical values can stand only once.

As to `CC(C)=CCC/C(C)=C/CC/C(C)=C/CCC1(C)CC(=O)c2cc(O)c(C)c(C)c2O1` (stereo unspecified), the Ratio in the data set filed under Gallus gallus [1] worked out at 0.81. In data set [2], this molecule came in with a Potential of 1.2. In the data set filed under Gallus gallus [3], the HDL cholesterol stood at 108 mg 100ml-1, the Total cholesterol was 133 mg 100ml-1 and the Triglycerides was found to be 64 mg 100ml-1. This molecule also showed a 50% inhibitory concentration (IC50) in [4] of 2000 nM. In addition, the Inhibition in the data set on HepG2 was 93%. Further, the inhibition in [5] turned out to be 16%. Further, the LDL cholesterol in the data set listed under Gallus gallus [6] was 36 mg 100ml-1.
In the case of `CC(C)=CCC/C(C)=C/CC/C(C)=C/CCC1(C)CCc2cc(O)c3ccccc3c2O1` (stereo unspecified), the Ratio in the data set listed under Gallus gallus [1] amounted to 0.61. The same molecule yielded a Potential in data set [2] of 0.8. For the same molecule, the LDL cholesterol in the data set filed under Gallus gallus [7] was 61 mg 100ml-1. This molecule also came in with an Inhibition with HepG2 of 57%. In [5], this molecule returned an inhibition of 57%. In the data set filed under Gallus gallus [8], this molecule displayed an HDL cholesterol of 97 mg 100ml-1, a Total cholesterol of 160 mg 100ml-1 and a Triglycerides of 81 mg 100ml-1.
For the molecule `CC(C)=CCC/C(C)=C/CC/C(C)=C/CCC1CCc2cc(O)c(C)c(C)c2O1` (stereo unspecified), the Ratio in the data set filed under Gallus gallus [1] was 0.52 and 0.54. Further, the HDL cholesterol in the data set filed under Gallus gallus [9] stood at 97 mg 100ml-1; in the data set listed under Gallus gallus [8], 102 mg 100ml-1. The figures for the Total cholesterol in the data set listed under Gallus gallus [9] and in the data set listed under Gallus gallus [8] were 178 mg 100ml-1 and 197 mg 100ml-1, respectively. In addition, the figures for the Triglycerides in the data set listed under Gallus gallus [9] and in the data set listed under Gallus gallus [8] were 83 mg 100ml-1 and 86 mg 100ml-1, respectively. The results for the LDL cholesterol in the data set filed under Gallus gallus [10] and in the data set listed under Gallus gallus [7] were 76 mg 100ml-1 and 85 mg 100ml-1, respectively. The Inhibition with HepG2 was 62%. Also, in data set [5], the inhibition stood at 67%.
Regarding `CC(C)=CCC/C(C)=C/CC/C(C)=C/CCC1(C)CCc2ccccc2O1` (stereo unspecified), the Inhibition in the data set with HepG2 came to 45%. The Potential entry in [11] was “Not electrochemically active”. The inhibition in data set [5] was determined as 0%.
As to `CC(C)=CCC/C(C)=C/CC/C(C)=C/CCC1CCc2cc(O)ccc2O1` (stereo unspecified), the Ratio in the data set listed under Gallus gallus [1] amounted to 0.73. In the data set with HepG2, this molecule had an Inhibition of 71%. In the data set listed under Gallus gallus [12], this molecule returned an LDL cholesterol of 23 mg 100ml-1. In the data set listed under Gallus gallus [13], this molecule yielded an HDL cholesterol of 86 mg 100ml-1, a Total cholesterol of 118 mg 100ml-1 and a Triglycerides of 81 mg 100ml-1.
As for `CC(C)=CCC/C(C)=C/CC/C(C)=C/CCC1(C)CCc2cc(O)ccc2C1` (stereo unspecified), in the data set filed under Gallus gallus [1], the Ratio is given as 0.68. The molecule also came in with a Potential in data set [2] of 1.48. Also, the Inhibition in the data set with HepG2 came out at 58%. The LDL cholesterol in the data set filed under Gallus gallus [12] was 28 mg 100ml-1. In the data set listed under Gallus gallus [13], this molecule showed an HDL cholesterol of 85 mg 100ml-1, a Total cholesterol of 125 mg 100ml-1 and a Triglycerides of 86 mg 100ml-1.
For `CC(C)=CCC/C(C)=C/CC/C(C)=C/CCC1(C)CCc2cc(O)c(C)c(C)c2O1` (stereo unspecified), the Ratio in the data set listed under Gallus gallus [1] is 0.74 and 0.62 and 0.68. Also, the Potential in [2] is 0.94. Besides, the HDL cholesterol in the data set filed under Gallus gallus [9] was 85 mg 100ml-1; in the data set filed under Gallus gallus [3], 89 mg 100ml-1; in the data set filed under Gallus gallus [8], 94 mg 100ml-1. Moreover, the Total cholesterol in the data set filed under Gallus gallus [9] is given as 125 mg 100ml-1; in the data set filed under Gallus gallus [3], 121 mg 100ml-1; in the data set listed under Gallus gallus [8], 151 mg 100ml-1. Further, the Triglycerides is given as 57 mg 100ml-1 in the data set filed under Gallus gallus [9], 62 mg 100ml-1 in the data set listed under Gallus gallus [3] and 83 mg 100ml-1 in the data set listed under Gallus gallus [8]. The LDL cholesterol in the data set listed under Gallus gallus [10] was determined as 33 mg 100ml-1; in the data set listed under Gallus gallus [7] it was 51 mg 100ml-1; in the data set filed under Gallus gallus [6], 29 mg 100ml-1. It took 1800 nM to reach half-maximal inhibition in data set [4] (IC50). In the data set with HepG2, this molecule had an Inhibition of 69%. The molecule further returned an inhibition in data set [5] of 61%.

Source of the values: ChEMBL document CHEMBL1127811, “Inhibitors of cholesterol biosynthesis. 2. Hypocholesterolemic and antioxidant activities of benzopyran and tetrahydronaphthalene analogues of the tocotrienols” (J Med Chem, 1994).
